The array DNA melting data of Ke et al. (doi:10.1101/2024.01.08.574731)

Legend:
[1] = folding enthalpy; higher = less favourable; fluorescence melt of hairpins on a sequencing array, two-state fit; details: sodium 0.088 M
How it was run: (§1)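 Library hairpins on a sequenced MiSeq flow cell carried annealed Cy3 and quencher oligos, and their Cy3 fluorescence was imaged in 50 mM Na-HEPES pH 8.0 with 25 mM NaCl, in 2.5 °C steps up to 60 °C. Signals were normalised to Cy3 before quenching and to control constructs. Melting temperature and folding enthalpy were obtained from bootstrapped two-state fits, combined by inverse-variance weighting across four replicates, and the fitted temperatures were then raised by 9.35 °C to match UV melts.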

[2] = melting temperature; fluorescence melt of hairpins on a sequencing array, two-state fit, raised by 9.35 °C to match UV melts; details: sodium 0.088 M
How it was run: as §1

Sequence | folding enthalpy [1] | Tm [2]
GTCGGCGAAAGCCCTGAC ((((((....)))..))) | -10.4 kcal/mol | 35.6 °C
GTCGGCGAAAGCCGAGAC ((((((....)))..))) | -7.78 kcal/mol | 55.6 °C
GTCGGCGAAAGCCTGGAC ((((((....)))..))) | -15.2 kcal/mol | 45 °C
GTCGGCTCGAAAGAGGAC (((..(((....)))))) | -16 kcal/mol | 32.2 °C
GTCGGGACGAAAGTCGAC (((..(((....)))))) | -18.9 kcal/mol | 47.5 °C
GTCGGGCGAAAGCCGAC (((.(((....)))))) | -23 kcal/mol | 68.6 °C
GTCGGGGCGAAAGCCGAC (((..(((....)))))) | -17.2 kcal/mol | 56.9 °C
GTCGGGGGAAACCCTGAC (((.(((....))).))) | -53.6 kcal/mol | 53.4 °C
GTCGGGGGAAACTCCGGC (.(((.(....).))).) | -29.9 kcal/mol | 47.2 °C
GTCGGTCGAAAGACAGAC (((.(((....))).))) | -37.8 kcal/mol | 57.8 °C
GTCGGTCGAAAGACGGAC (((.(((....))).))) | -34.8 kcal/mol | 59.1 °C
GTCGGTGGAAACATCGAC ((((.((....)).)))) | -45.1 kcal/mol | 53.9 °C
GTCGTAGGAAACTATGGC (.(.(((....))).).) | -17.8 kcal/mol | 32 °C
GTCGTCCGAAAGGATGAC (((.(((....))).))) | -54.4 kcal/mol | 62.1 °C
GTCGTCGAAAGACCGAC ((((((....))).))) | -23.5 kcal/mol | 50.7 °C
GTCGTCGAAAGACCTGAC ((((((....)))..))) | -14.7 kcal/mol | 31.7 °C
GTCGTCGAAAGACTAGAC ((((((....)))..))) | -18.4 kcal/mol | 42.5 °C
GTCGTCGAAAGACTCGAC ((((((....)))..))) | -14.9 kcal/mol | 38.6 °C
GTCGTCGAAAGACTGGAC ((((((....)))..))) | -20.7 kcal/mol | 39.2 °C
GTCGTGGAAACACGAC ((((((....)))))) | -35.4 kcal/mol | 68.5 °C
GTCGTGGGAAACCATGGC (.(.(((....))).).) | -25.6 kcal/mol | 40.6 °C
GTCGTGGGAAACCGTGAC (((..((....))..))) | -25.9 kcal/mol | 36.7 °C
GTCGTGGGAAACTACGAC (((((.(....).))))) | -37.3 kcal/mol | 53.9 °C

Sequence | folding enthalpy [1] | Tm [2]
GTCGTTCGAAAGAAAGAC (((.(((....))).))) | -31.2 kcal/mol | 47.8 °C
GTCTAACCGAAAGGTGAC (((..(((....)))))) | -17.6 kcal/mol | 42.2 °C
GTCTACCGAAAGGTCGAC (((.(((....))).))) | -33.9 kcal/mol | 48.7 °C
GTCTACCGAAAGGTTGAC (((.(((....))).))) | -40.5 kcal/mol | 52.6 °C
GTCTACGAAAGTAGGAC ((((((....))).))) | -16.5 kcal/mol | 44 °C
GTCTACGAAAGTAGTGAC ((((((....)))..))) | -14.3 kcal/mol | 33.4 °C
GTCTACGAAAGTATTGAC ((((((....)))..))) | -19.5 kcal/mol | 30.2 °C
GTCTACGCGAAAGCGGAC (((..(((....)))))) | -12.7 kcal/mol | 41.3 °C
GTCTAGCGAAAGCTCGAC (((.(((....))).))) | -28.2 kcal/mol | 50 °C
GTCTAGCGAAAGCTGAC (((.(((....)))))) | -21.1 kcal/mol | 50.5 °C
GTCTATCGAAAGATGGAC (((.(((....))).))) | -30.9 kcal/mol | 51.7 °C
GTCTATGGAAACATAGGC (.(((((....))))).) | -30.7 kcal/mol | 44 °C
GTCTCACGAAAGTGGAC (((.(((....)))))) | -20.7 kcal/mol | 47.2 °C
GTCTCATCGAAAGATGAC (((..(((....)))))) | -10.9 kcal/mol | 35.4 °C
GTCTCCCCGAAAGGGGAC (((..(((....)))))) | -7.01 kcal/mol | 37.8 °C
GTCTCCGAAAGGATAGAC ((((((....)))..))) | -23.8 kcal/mol | 41 °C
GTCTCCGGAAACGAAGAC ((((.((....)).)))) | -25.9 kcal/mol | 41.9 °C
GTCTCCGGAAACGGGGAC (((.(((....))).))) | -41.1 kcal/mol | 57.7 °C
GTCTCGGGAAACTGAGGC (.(((.(....).))).) | -30.8 kcal/mol | 38.8 °C
GTCTCTGGAAACAGGGAC (((.(((....))).))) | -27.4 kcal/mol | 48.9 °C
GTCTCTGGAAACGGAGAC (((((.(....).))))) | -34.7 kcal/mol | 50.8 °C
GTCTCTTCGAAAGAAGAC (((..(((....)))))) | -9.3 kcal/mol | 32 °C
GTCTGAGGAAACTCAGGC (.(((((....))))).) | -32.2 kcal/mol | 49.5 °C

Sequence | folding enthalpy [1] | Tm [2]
GTCTGCGAAAGCAAAGAC ((((((....)))..))) | -19.1 kcal/mol | 50.1 °C
GTCTGCGAAAGCAACGAC ((((((....)))..))) | -13.1 kcal/mol | 44.9 °C
GTCTGCGAAAGCAAGGAC ((((((....)))..))) | -17.5 kcal/mol | 43.2 °C
GTCTGCGAAAGCAATGAC ((((((....)))..))) | -16.8 kcal/mol | 39.3 °C
GTCTGCGAAAGCACGGAC ((((((....)))..))) | -15.2 kcal/mol | 38.9 °C
GTCTGCGGAAACGTGGAC (((..((....))..))) | -32.4 kcal/mol | 47.5 °C
GTCTGCTCGAAAGAGGAC (((..(((....)))))) | -18.1 kcal/mol | 31.3 °C
GTCTGGAAACAGAC (((((....))))) | -27.8 kcal/mol | 52.4 °C
GTCTGGCGAAAGCCCGAC (((.(((....))).))) | -25.7 kcal/mol | 52.2 °C
GTCTGGGGAAACCTGGAC (((..((....))..))) | -23.9 kcal/mol | 41 °C
GTCTGTCGAAAGACGGAC (((.(((....))).))) | -36.6 kcal/mol | 63.2 °C
GTCTGTCGAAAGACTGAC (((.(((....))).))) | -39.4 kcal/mol | 54.4 °C
GTCTTACCGAAAGGTGAC (((..(((....)))))) | -13.9 kcal/mol | 35.7 °C
GTCTTACGAAAGTAGAC (((.(((....)))))) | -23.8 kcal/mol | 43.4 °C
GTCTTAGCGAAAGCTGAC (((..(((....)))))) | -14.9 kcal/mol | 39 °C
GTCTTAGGAAACTAGGAC (((.(((....))).))) | -33.8 kcal/mol | 38.4 °C
GTCTTCCGAAAGGAGGAC (((.(((....))).))) | -38.2 kcal/mol | 54.5 °C
GTCTTCGAAAGAAAGGAC ((((((....)))..))) | -10.7 kcal/mol | 26.7 °C
GTCTTCGAAAGAAGGGAC ((((((....)))..))) | -14.1 kcal/mol | 32.9 °C
GTCTTCGAAAGAATTGAC ((((((....)))..))) | -10.7 kcal/mol | 26.2 °C
GTCTTCGGAAACGAAGGC (.(((((....))))).) | -32.9 kcal/mol | 53.8 °C
GTCTTTACGAAAGTAGAC (((..(((....)))))) | -17.4 kcal/mol | 31.8 °C
GTCTTTCGAAAGAAGGAC (((.(((....))).))) | -31.5 kcal/mol | 47.4 °C

Sequence | folding enthalpy [1] | Tm [2]
GTCTTTCGAAAGAATGAC (((.(((....))).))) | -36.6 kcal/mol | 45.2 °C
GTCTTTGAAAAAAGAC ((((((....)))))) | -31.1 kcal/mol | 48 °C
GTCTTTGGAAACAAAGAC (((((((....))))))) | -42.3 kcal/mol | 56.5 °C
GTCTTTGGAAACAAGGAC (((.(((....))).))) | -31.1 kcal/mol | 41.5 °C
GTCTTTGGAAACAGAGAC ((((.((....)).)))) | -26 kcal/mol | 37.3 °C
GTCTTTTCGAAAGAAGAC (((..(((....)))))) | -18.7 kcal/mol | 31.6 °C
GTGAAAGCGAAAGCTCAC (((..(((....)))))) | -23.9 kcal/mol | 47.6 °C
GTGAACCGAAAGGTCAC (((.(((....)))))) | -27.2 kcal/mol | 54.9 °C
GTGAACGAAAGTTCGCAC ((((((....)))..))) | -16.4 kcal/mol | 51.3 °C
GTGAACGGAAACGTCCAC (((.(((....))).))) | -31.9 kcal/mol | 45.1 °C
GTGAAGCGAAAGCTCAC (((.(((....)))))) | -26.2 kcal/mol | 56 °C
GTGAAGGGAAACCTTCGC (.(((((....))))).) | -25.8 kcal/mol | 50.2 °C
GTGAATGCGAAAGCACAC (((..(((....)))))) | -14.7 kcal/mol | 40.7 °C
GTGAATGGAAACATTCAC (((((((....))))))) | -45.6 kcal/mol | 56.9 °C
GTGAATGGAAACATTTGC (..((((....))))..) | -15.5 kcal/mol | 31.4 °C
GTGAATGGAAACGTTCAC (((((.(....).))))) | -39.7 kcal/mol | 47.1 °C
GTGACAGGAAACTATCAC ((((.((....)).)))) | -19.4 kcal/mol | 33.2 °C
GTGACAGGAAACTGTTGC (..((((....))))..) | -20.8 kcal/mol | 37.3 °C
GTGACCGAAAGGTACAC ((((((....))).))) | -19.4 kcal/mol | 49.9 °C
GTGACCGAAAGGTCCCAC ((((((....)))..))) | -8.57 kcal/mol | 35.9 °C
GTGACCGAAAGGTGCCAC ((((((....)))..))) | -12.1 kcal/mol | 30.2 °C
GTGACGCCGAAAGGCCAC (((..(((....)))))) | -11.8 kcal/mol | 45.2 °C
